Screens as filed in PubChem BioAssay.
Most compounds without a hit are left out; they make up all but 3.7% or so of the library.
KCNK3 block: human KCNK3 channel inhibition, primary screen. CHO-KCNK3 thallium flux, FluxOR fluorescence; hits give low values. B-score at 10 µM. 0.84% of 340,000 active. AID 602410;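 active = B-score under library mean minus 4 SD, starting fluorescence ratio at most library mean plus 5 SD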;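 also: more negative B-score means stronger inhibition of thallium flux through KCNK3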
Target sequence (O14649 whole entry, looked up): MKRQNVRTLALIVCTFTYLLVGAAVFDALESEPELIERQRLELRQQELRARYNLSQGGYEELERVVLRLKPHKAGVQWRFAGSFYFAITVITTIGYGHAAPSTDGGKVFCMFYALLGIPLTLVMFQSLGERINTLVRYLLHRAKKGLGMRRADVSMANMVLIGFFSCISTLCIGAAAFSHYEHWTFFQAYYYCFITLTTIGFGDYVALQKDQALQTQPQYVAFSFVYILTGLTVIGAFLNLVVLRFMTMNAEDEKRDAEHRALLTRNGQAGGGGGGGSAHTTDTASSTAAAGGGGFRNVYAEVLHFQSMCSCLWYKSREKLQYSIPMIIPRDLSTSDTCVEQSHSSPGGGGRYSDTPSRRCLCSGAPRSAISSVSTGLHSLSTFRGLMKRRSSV
KCNQ1 inh: human KCNQ1 channel inhibition. 1.3% of 310,000 active. CHO-K1 KCNQ1, FluxOR thallium flux fluorescence; hits give high values. B-score at 10 µM. P51787;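 active = compounds whose thallium flux B-score, printed positive for inhibition, exceeds three library SD while starting fluorescence stays within three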;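 also: channel opened by potassium depolarization with thallium stimulus after 20 min compound exposure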
KCNK9 block: inhibitors of human KCNK9 two-pore domain potassium channel; B-score at 10 µM; Q9NPC2; AID 488922; 1.2% of 310,000 active; HEK293 KCNK9, FluxOR thallium flux fluorescence; hits give low values;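 active = ratio B-score over 3 SD below the library mean, with starting fluorescence within 5 SD of its mean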;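 also: negative B-score means less thallium flux so channel inhibition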
Kir21 inh: Kir2.1 (mouse) channel inhibition; P35561; HEK293-Kir2.1, FluxOR thallium flux fluorescence; hits give low values; B-score at 10 µM; 0.85% of 310,000 active; AID 1672;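 active = fluorescence ratio B-score at or below minus 3 SD of library scores, with starting-brightness B-score within 2 SD, cut at about -4.2 in these data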;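 also: channel flux triggered by added potassium and thallium sulfate stimulus; B-score of peak minus minimum fluorescence over baseline after thallium stimulus; more negative B-score means stronger Kir2.1 block with less thallium influx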
KCNQ1 pot: potentiators or activators of human KCNQ1 potassium channel; CHO-K1 KCNQ1, thallium flux FluxOR fluorescence; hits give high values; 0.35% of 310,000 active; P51787; B-score at 10 µM;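 active = fluorescence ratio B-score, a plate-corrected score, at least three library SD, with initial intensity B-score within 5 SD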
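Assay system: CHO-K1 cells stably expressing KCNQ1; Medium: assay buffer with matched DMSO; Also added: K+/Tl+ depolarizing stimulus; Dosing: single dose; Timing: dye 90 min, compound 20 min, room temperature; Measured by: kinetic FluxOR thallium fluorescence, 10-s 1-Hz baseline, 110-s post-stimulus read; Read-out: peak-minus-minimum fluorescence over initial fluorescence, negative-control normalized, B-scored.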
hERG rescue: compounds protecting human hERG from proarrhythmic drug block; Q12809; CHO-hERG, FluxOR thallium flux, dofetilide IC70 present; activation (rescue from dofetilide block), less the hit threshold, % at 10 µM; 0.51% of 310,000 active;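 active = activation above the mean of controls blocked by dofetilide plus 5 SD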;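 also: thallium influx through hERG after potassium depolarization seen as dye fluorescence rise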
KCNK9 block conf: human KCNK9 inhibitor confirmation; shares compounds with KCNK9 block; AID 492992; inhibition, % at 10 µM; HEK293 KCNK9 cells, FluxOR thallium flux fluorescence; 43% of 4,900 active;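 active = thallium signal inhibited by more than 5 SD of the compound-free buffer control wells, on both duplicate plates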;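 also: 0% = assay buffer control wells without compound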
Kir2-1 spec: tests whether KCNK9 modulators also affect mouse Kir2.1; shares compounds with KCNK9 block; Kir2.1 cells, FluxOR thallium flux fluorescence; inhibition, % at 10 µM; 4% of 4,900 active; AID 492993;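 active = thallium signal drop more than 5 SD beyond the mean of the no-compound control wells, seen in both duplicate plates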;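 also: signal is fluorescence rise after thallium addition divided by baseline fluorescence; plate controls were assay buffer only for no effect and full block by chlorpromazine control for full effect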
HEK293 Tl ctr: non-induced cell nonspecific activity of KCNK9 modulators | shares compounds with KCNK9 block | non-induced KCNK9-HEK293, FluxOR thallium flux | 40% of 4,900 active | inhibition, % at 10 µM;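 active = thallium signal drop beyond 5 SD of the untreated control mean, on both duplicate plates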;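 also: plate controls were buffer only IC0 wells for no effect and SID17386958 at its maximal inhibitory level for full effect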
An asterisk follows results filed as active; i = inactive; . = no result given.

SMILES	KCNK3 block	KCNQ1 inh	KCNK9 block	Kir21 inh	KCNQ1 pot	hERG rescue	KCNK9 block conf	Kir2-1 spec	HEK293 Tl ctr
CCCNC(=O)c1onc(CSc2ccccc2)c1C(=O)NCCC	i	i	i	0.29	i	-11	.	.	.
COc1ccccc1NC(=O)CC1S/C(=N/N=C(\C)C2CCCCC2)NC1=O (configuration not stated)	i	i	i	0.93	i	-11	.	.	.
O=C(NCCOc1ccc(Cl)cc1)c1ccc2ccccc2n1	i	i	i	-0.02	i	-10	i	i	i
CCOc1ccccc1NC(=O)c1cc(CC(C)C)oc1C	i	i	-18*	-0.33	i	-13	62%*	i	43%*
CCOC(=O)N1CCC(N2Cc3cccc(C(=O)Nc4ccc(OCC)cc4)c3C2=O)CC1	i	i	i	0.06	i	-10	.	.	.
O=C(O)c1cc(-c2ccc(-c3c(-c4ccc5c(c4)OCO5)noc3-c3ccsc3)cc2)nc2ccccc12	i	i	i	1.7	i	-14	.	.	.
Cc1cc(C)cc(Oc2ncnc3c2ncn3Cc2c(Cl)cccc2Cl)c1	i	i	i	-0.28	i	1	i	i	i
CC(C)CC(=O)/C(=C/c1ccc(N(C)C)cc1)n1cncn1	i	i	i	-1.6	i	-9	.	.	.
Cc1ccccc1NC(=O)COC(=O)c1ccc(S(=O)(=O)N2CCCC2)cc1	i	.	.	.	.	.	.	.	.
COc1ccc2c(c1)-c1nc(NC(=O)c3ccco3)sc1CC2	i	i	-11*	0.71	i	-8	48%*	i	i
CN(C)CCCN(C(=O)c1ccc2c(c1)CCCC2)c1nc2ccc(F)cc2s1	i	i	i	-3.7	i	-21	.	.	.
Cc1ccc(-c2nnc(N3CCCCC3)c3ccccc23)cc1S(=O)(=O)NCC1CCCO1 (configuration not stated)	i	i	-12*	-0.26	i	-20	i	i	i
O=C(CC12CC3CC(CC(C3)C1)C2)NC(=S)NCc1ccco1	i	6*	i	-0.01	i	-26	i	i	i
CC(=O)c1c(C)[nH]c(C(=O)OCC(=O)Nc2ccc(Cl)c(S(=O)(=O)N(C)C)c2)c1C	i	i	i	0.02	i	-6	.	.	.
CCOc1ccc(CCNS(=O)(=O)c2cc3c(cc2C)NC(=O)CO3)cc1OCC	i	i	i	-0.34	i	-6	.	.	.
COc1cc(NS(=O)(=O)c2ccc(NC(=S)NC(=O)c3sc4ccccc4c3Cl)cc2)nc(OC)n1	i	i	i	1.3	i	-20	i	i	i
CC1C(=NO)C(C)C(c2ccc(N(C)C)cc2)NC1c1ccc(N(C)C)cc1 (configuration not stated)	i	i	i	-0.65	i	-4	i	i	i
Cc1cc(C)c(S(=O)(=O)N2CCN(C(=O)C3COc4ccccc4O3)CC2)c(C)c1 (configuration not stated)	i	.	.	.	.	.	.	.	.
O=C(Nc1ccccc1)c1nc[nH]c1C(=O)N1CCN(c2ccccc2)CC1	i	.	.	.	.	.	.	.	.
CC1(C)Cc2ccccc2-c2nc(NN)[nH]c(=O)c21	i	i	i	-1.3	i	-9	.	.	.
COc1ccccc1NC(=O)N1CCC(NC(=O)C2CCCCC2)CC1	i	i	i	-0.58	i	-4	.	.	.
CC(NC(=O)CSCc1ccc(Br)cc1)c1ccccc1 (configuration not stated)	i	i	i	-2.5	i	-7	.	.	.
COc1ccc2oc(=O)c(-c3csc(Nc4cccc(O)c4)n3)cc2c1	i	11*	-15*	1.4	i	-17	66%*	i	28%*
Cc1ccc(S(=O)(=O)NCC(C)n2nc(C)cc2C)cc1 (configuration not stated)	i	i	i	-0.09	i	1	.	.	.
CCOC(=O)COc1ccccc1/C=C\[N+](=O)[O-]	i	i	i	-3.1	i	-20	.	.	.
SMILES	KCNK3 block	KCNQ1 inh	KCNK9 block	Kir21 inh	KCNQ1 pot	hERG rescue	KCNK9 block conf	Kir2-1 spec	HEK293 Tl ctr
c1ccc(CCCCN2C(Nc3ccccc3)=NC[C@@H]2Cc2ccccc2)cc1	i	.	.	.	.	.	.	.	.
CC1Cc2ccccc2N1C(=O)CNc1cccc(S(=O)(=O)N2CCCC2)c1 (configuration not stated)	i	i	i	0.11	i	-13	i	i	i
CC(C)CCNC(=O)c1onc(CSc2ccc(F)cc2)c1C(=O)NCCC(C)C	i	7*	i	-0.69	i	-3	i	i	i
Cc1cc(C)c(C(=O)COC(=O)C2CC3CCCC(C2)C3=O)c(C)c1 (configuration not stated)	i	i	i	-3.4	i	-4	.	.	.
CCN(CC)CCn1c(SCC(=O)Nc2cccc(OC)c2)nc2c(sc3ccccc32)c1=O	i	i	-12*	-0.02	i	-21	48%*	i	32%*
COc1ccc(/C=N/Nc2nc(-c3ccc(Cl)cc3)cc(C(F)(F)F)n2)cc1OC	i	6*	i	0.06	i	-10	i	i	i
O=C(Nc1ccccc1)OCCCc1ccccc1	i	i	i	1.4	i	-8	i	i	i
C[C@H](CO)N1C[C@H](C)[C@@H](CN(C)S(=O)(=O)c2cccs2)Oc2c(NS(=O)(=O)c3cn(C)cn3)cccc2C1=O	i	.	.	.	.	.	.	.	.
O=C(CSc1nnc(-c2ccc3c(c2)OCO3)o1)Nc1ncc(Cl)cc1Cl	i	i	i	-0.58	i	-11	.	.	.
CCN1C(=O)[C@H]2[C@@H](c3ccc(-c4ccc(OC)cc4)cc3)N3CCCC[C@@]3(C(=O)OC)[C@H]2C1=O	i	i	i	1	i	-6	.	.	.
c1ccc(C(c2nnnn2Cc2ccco2)N2CCN(c3nc4ccccc4s3)CC2)cc1 (configuration not stated)	i	i	-8.2*	0.58	i	-11	42%*	i	28%*
COc1ccc(NC(=O)c2cc(-c3cccnc3)nc3ccc(C)cc23)cc1OC	i	.	.	.	.	.	.	.	.
